The source of these data is ChEMBL document CHEMBL4433213, “Investigation on 2',3'-O-Substituted ATP Derivatives and Analogs as Novel P2X3 Receptor Antagonists” (ACS Med Chem Lett, 2019).

Calls of active or inactive are those of the source. No cut-off for these calls is given here. A value given as a limit tells only on which side of the number the result lay.

Test [1] deals with T1, P2X purinoceptor 1 (Homo sapiens) (UniProt P51575).
T1 sequence (whole entry): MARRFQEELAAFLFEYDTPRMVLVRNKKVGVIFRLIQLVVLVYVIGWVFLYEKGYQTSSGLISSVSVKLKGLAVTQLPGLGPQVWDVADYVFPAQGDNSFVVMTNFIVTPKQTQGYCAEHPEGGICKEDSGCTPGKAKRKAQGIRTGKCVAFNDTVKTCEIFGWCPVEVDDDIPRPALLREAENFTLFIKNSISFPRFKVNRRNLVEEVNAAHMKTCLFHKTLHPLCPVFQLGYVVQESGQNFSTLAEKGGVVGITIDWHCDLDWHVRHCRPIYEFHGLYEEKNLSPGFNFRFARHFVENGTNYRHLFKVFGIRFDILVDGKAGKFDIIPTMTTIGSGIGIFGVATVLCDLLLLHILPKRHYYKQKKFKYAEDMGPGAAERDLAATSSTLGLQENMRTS
As to the kind of experiment: Antagonist activity at human P2X1R transfected in human 1321N1 cells assessed as inhibition of ATP-induced calcium influx relative to control. To be noted: concentration not given here. It counts as cell-based. Put shortly:
(§1)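 1321N1 astrocytoma cells stably expressing human P2X1, P2X2, P2X3 or P2X4 receptor. Calcium influx was induced by ATP at the EC80 for each subtype. Results are given as IC50 (μM) or % inhibition at the indicated concentration.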

Test [2] addresses T2, P2X purinoceptor 3 (Homo sapiens) (UniProt P56373).
T2 sequence (whole entry): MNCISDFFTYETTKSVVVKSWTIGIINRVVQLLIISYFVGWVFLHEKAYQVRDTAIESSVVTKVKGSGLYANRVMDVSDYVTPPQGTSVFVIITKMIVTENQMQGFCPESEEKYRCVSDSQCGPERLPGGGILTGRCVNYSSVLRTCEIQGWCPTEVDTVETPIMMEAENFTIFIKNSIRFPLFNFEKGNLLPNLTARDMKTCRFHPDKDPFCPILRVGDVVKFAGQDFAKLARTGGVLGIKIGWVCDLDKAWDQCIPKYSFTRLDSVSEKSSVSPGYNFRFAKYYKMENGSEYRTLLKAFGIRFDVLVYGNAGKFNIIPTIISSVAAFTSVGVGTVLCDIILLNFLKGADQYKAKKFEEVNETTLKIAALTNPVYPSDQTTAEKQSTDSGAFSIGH
As to the kind of experiment: Antagonist activity at human P2X3R transfected in human 1321N1 cells assessed as inhibition of ATP-induced calcium influx relative to control. It counts as cell-based. To be noted: concentration not given here. Put shortly: as §1

The target of the next test is T3, P2X purinoceptor 4 (Homo sapiens, UniProt Q99571).
T3 sequence (Q99571 whole entry): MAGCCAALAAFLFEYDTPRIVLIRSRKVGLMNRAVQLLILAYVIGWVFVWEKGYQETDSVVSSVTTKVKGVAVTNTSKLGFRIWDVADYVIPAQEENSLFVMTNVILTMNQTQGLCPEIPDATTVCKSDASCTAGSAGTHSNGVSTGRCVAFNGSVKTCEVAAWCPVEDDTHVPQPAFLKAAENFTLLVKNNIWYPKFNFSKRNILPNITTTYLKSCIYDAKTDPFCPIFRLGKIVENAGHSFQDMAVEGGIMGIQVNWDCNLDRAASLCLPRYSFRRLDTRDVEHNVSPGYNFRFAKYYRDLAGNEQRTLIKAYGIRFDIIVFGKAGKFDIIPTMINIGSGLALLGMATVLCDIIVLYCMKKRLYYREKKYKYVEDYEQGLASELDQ
The test can be described thus: Antagonist activity at human P2X4R transfected in human 1321N1 cells assessed as inhibition of ATP-induced calcium influx. It counts as cell-based. Put shortly: as §1

The target of test [3] is T4, P2X purinoceptor 4 (Homo sapiens) (UniProt Q99571).
T4 sequence (whole entry): T3 sequence (Q99571 whole entry)
The test can be described thus: Antagonist activity at human P2X4R transfected in human 1321N1 cells assessed as inhibition of ATP-induced calcium influx relative to control. It counts as cell-based. The conditions noted are these: concentration not given here. Summed up:
as §1

In test [4] the target is T5, P2X purinoceptor 3 (Mus musculus) (UniProt Q3UR32).
T5 sequence (whole entry): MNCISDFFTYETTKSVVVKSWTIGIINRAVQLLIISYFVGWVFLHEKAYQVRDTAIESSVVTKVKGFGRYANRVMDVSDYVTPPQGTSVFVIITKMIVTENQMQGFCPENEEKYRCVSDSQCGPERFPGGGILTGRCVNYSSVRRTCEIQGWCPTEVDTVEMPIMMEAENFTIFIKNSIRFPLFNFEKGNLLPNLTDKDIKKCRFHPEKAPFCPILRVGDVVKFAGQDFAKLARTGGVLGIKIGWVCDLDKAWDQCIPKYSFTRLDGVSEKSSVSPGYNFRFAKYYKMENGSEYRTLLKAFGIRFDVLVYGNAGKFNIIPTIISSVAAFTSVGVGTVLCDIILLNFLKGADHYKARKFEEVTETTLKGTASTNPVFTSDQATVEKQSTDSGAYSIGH
As to the kind of experiment: Agonist activity at P2X3R in mouse TG sensory neurons assessed as induction of channel current at 1 uM at -65 mV holding potential by whole cell voltage clamp method relative to alpha,beta-meATP.

For a further test, the species on record is Mus musculus. The test can be described thus: Antagonist activity at GABAA receptor in mouse TG sensory neurons assesed as inhibition of GABAA receptor agonist GABA-evoked currents at 1 uM pre-applied before GABA addition. Put shortly: (§2)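 In mouse trigeminal sensory neurons, test compound was preapplied at 1 μM, then 10 μM GABA (GABAA) or 10 μM 5-HT (5-HT3) was applied. Current amplitudes were normalized to the control current evoked by the same agonist alone. N = 5 cells.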

In test [5] the target is T6, 5-hydroxytryptamine receptor 3A (Mus musculus) (UniProt P23979).
T6 sequence (whole entry): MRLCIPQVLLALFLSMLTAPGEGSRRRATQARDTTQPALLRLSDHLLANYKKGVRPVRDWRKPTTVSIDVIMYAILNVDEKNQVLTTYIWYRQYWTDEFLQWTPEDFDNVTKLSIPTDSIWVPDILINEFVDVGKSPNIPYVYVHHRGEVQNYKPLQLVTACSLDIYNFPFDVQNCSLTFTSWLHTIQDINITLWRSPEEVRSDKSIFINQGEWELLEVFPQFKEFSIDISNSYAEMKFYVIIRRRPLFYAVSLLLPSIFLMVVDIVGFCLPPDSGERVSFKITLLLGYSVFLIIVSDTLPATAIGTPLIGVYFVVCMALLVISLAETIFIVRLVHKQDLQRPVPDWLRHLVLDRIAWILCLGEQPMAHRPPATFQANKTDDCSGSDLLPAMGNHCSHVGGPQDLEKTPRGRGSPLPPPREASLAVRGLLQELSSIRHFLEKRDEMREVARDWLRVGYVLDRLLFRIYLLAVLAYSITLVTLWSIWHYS
As to the kind of experiment: Antagonist activity at 5-HT3 receptor in mouse TG sensory neurons assessed as inhibition of 5-HT3 receptor agonist 5-HT-evoked currents at 1 uM pre-applied before 5-HT addition. Summed up:
as §2

The species named for test [6] is Homo sapiens. As to the kind of experiment: Selectivity ratio of IC50 for human P2X1R transfected in human […] 1321N1 cells to IC50 for human transfected in human 1321N1 cells. It counts as cell-based.
The species entered for test [7] is Homo sapiens. The test can be described thus: Selectivity ratio of IC50 for human P2X4R transfected in human […] 1321N1 cells to IC50 for human transfected in human 1321N1 cells. It counts as cell-based.

As a reminder, the inhibition is the drop in the measured response relative to a control, in per cent. Usually IC50 stands for the midpoint of a concentration-inhibition curve. Take `Nc1ncnc2c1ncn2[C@@H]1O[C@H](COP(=O)(O)OP(=O)(O)OP(=O)(O)O)[C@H]2OCO[C@H]21`: the inhibition was 1% in [1], 8% in test [2] and 12% in test [3]. In addition, the IC50 on P2X purinoceptor 4 is above 100 µM.
As for `CC1(C)O[C@@H]2[C@H](O1)[C@@H](COP(=O)(O)OP(=O)(O)OP(=O)(O)O)O[C@H]2n1cnc2c(N)ncnc21`, at P2X purinoceptor 4, the concentration for half-maximal inhibition (IC50) worked out at 48 µM. Further, the Activity in [4] came to 23%. For the same compound, the inhibition entry (in the test listed under Mus musculus; in test [5]) was “inactive” throughout. Moreover, the Ratio IC50 is 10 in the test listed under Homo sapiens [6] and 12 in the test listed under Homo sapiens [7].
Consider `Nc1ncnc2c1ncn2[C@@H]1O[C@H](COP(=O)(O)CP(=O)(O)OP(=O)(O)O)[C@H]2OC3(CCCCC3)O[C@H]21`, for which the inhibition in test [1] is -1%. In addition, on P2X purinoceptor 4, the IC50 was above 100 µM. The inhibition entry (in the test filed under Mus musculus; in [5]) was “inactive” in each case.
